{"source": "ChEMBL document CHEMBL4706487", "about": "“Antitumor agents 7. Synthesis, antiproliferative activity and molecular modeling of new l-lysine-conjugated pyridophenoxazinones as potent DNA-binding ligands and topoisomerase IIα inhibitors” (Eur J Med Chem, 2020)", "key": {"G-361": {"tested_on": "G-361", "assay": "Antiproliferative activity against human G-361 cells assessed as cell viability measured after 4 days by MTT assay", "assay_type": "functional, cell-based", "conditions": "G-361, 96 h", "in_short": "(§1)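 Leukemia/lymphoma cells (RPMI 1640, 10% FCS) resuspended at 1 × 10⁵ cells/mL with serial drug dilutions and read by MTT after 96 h at 37 °C. Solid-tumor cells (own media, 10% FCS) were seeded at 5 × 10⁴ cells/mL, allowed 16 h to adhere, then dosed and read by MTT 4 days later. IC50 was derived by linear regression of growth as % of untreated controls.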"}, "HeLa": {"tested_on": "HeLa", "assay": "Antiproliferative activity against human HeLa cells assessed as cell viability measured after 4 days by MTT assay", "assay_type": "functional, cell-based", "conditions": "96 h", "in_short": "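Solid-tumor cells (own media, 10% FCS) were seeded at 5 × 10⁴ cells/mL, allowed 16 h to adhere, then dosed and read by MTT 4 days later. IC50 was derived by linear regression of growth as % of untreated controls.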"}, "MT4": {"tested_on": "MT4", "assay": "Antiproliferative activity against human MT-4 cells assessed as cell viability measured after 4 days by MTT assay", "assay_type": "functional, cell-based", "conditions": "MT4, 96 h", "in_short": "as §1"}, "Calf thymus DNA [1]": {"tested_on": "Calf thymus DNA", "assay": "Binding affinity to calf thymus DNA assessed as hypochromism by UV-vis spectroscopy", "conditions": "Bos taurus"}, "Calf thymus DNA [2]": {"tested_on": "Calf thymus DNA", "assay": "Binding affinity to calf thymus DNA assessed as red shift by UV-vis spectroscopy", "assay_type": "nucleic-acid assay", "design": "unit not given here", "conditions": "Bos taurus", "in_short": "(§2)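 ctDNA held at 0.2 mM in phosphate buffer pH 7 and titrated with drug from […]. UV-vis spectra recorded in a 1 cm quartz cuvette. Binding constant was taken by the mole-ratio method from optical density changes at 260 nm, using a double reciprocal plot.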"}, "HT-29": {"tested_on": "HT-29", "assay": "Antiproliferative activity against human HT-29 cells assessed as cell viability measured after 4 days by MTT assay", "assay_type": "functional, cell-based", "conditions": "HT-29, 96 h", "in_short": "as §1"}, "SK-MEL-28": {"tested_on": "SK-MEL-28", "assay": "Antiproliferative activity against human SKMEL-28 cells assessed as cell viability measured after 4 days by MTT assay", "assay_type": "functional, cell-based", "conditions": "SK-MEL-28, 96 h", "in_short": "as §1"}, "CCRF-CEM": {"tested_on": "CCRF-CEM", "assay": "Antiproliferative activity against human CCRF-CEM cells assessed as cell viability measured after 4 days by MTT assay", "assay_type": "functional, cell-based", "conditions": "96 h", "in_short": "as §1"}, "Calf thymus DNA [3]": {"tested_on": "Calf thymus DNA", "assay": "Binding affinity to calf thymus DNA assessed as lamda max by UV-vis spectroscopy", "assay_type": "nucleic-acid assay", "conditions": "Bos taurus", "in_short": "as §2"}, "MCF7": {"tested_on": "MCF7", "assay": "Antiproliferative activity against human MCF7 cells assessed as cell viability measured after 4 days by MTT assay", "assay_type": "functional, cell-based", "conditions": "MCF7, 96 h", "in_short": "as §1"}, "ACHN": {"tested_on": "ACHN", "assay": "Antiproliferative activity against human ACHN cells assessed as cell viability measured after 4 days by MTT assay", "assay_type": "functional, cell-based", "conditions": "96 h", "in_short": "as §1"}, "CCRF-SB": {"tested_on": "CCRF-SB", "assay": "Antiproliferative activity against human CCRF-SB cells assessed as cell viability measured after 4 days by MTT assay", "assay_type": "functional, cell-based", "conditions": "96 h", "in_short": "as §1"}, "Calf thymus DNA [4]": {"tested_on": "Calf thymus DNA", "assay": "Binding affinity to calf thymus DNA assessed as isosbestic point by UV-vis spectroscopy", "assay_type": "nucleic-acid assay", "conditions": "Bos taurus", "in_short": "as §2"}, "DNA": {"tested_on": "DNA", "assay": "Binding affinity at Escherichia coli pBR322 DNA assessed as unwinding of supercoiled DNA at 10 uM incubated for 10 mins in presence of human topoisomerase 1 by agarose gel based electrophoresis", "assay_type": "nucleic-acid assay", "in_short": "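Intercalation assay with relaxed pBR322 (300 ng) and 2 units human Topo I in 50 mM Tris-HCl pH 7.5, 2.5 mM MgCl₂, 0.5 mM DTT and 50 µg/mL BSA, run 10 min at 37 °C. Stopped by phenol/chloroform/isoamyl alcohol extraction. Products run on 1.2% agarose in TAE, 2 V/cm for 15 h, then EtBr-stained. EtBr served as control; three independent experiments.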"}}, "note": "Calls of active or inactive are those of the source. The calls are words filed in the database; no cut-off is given here. Starred links: 1 amine or outer side, 2 acyl side, 3 side chain; linkers in the order of their positions; H or OH if unused. Positions of bridges follow the written chain, without caps; N, C: chain ends. Non-standard residues stand in square brackets, D forms with d. Residues, ends and D or L forms follow the SMILES beside them. Chains are numbered I, II in the order given. Actinocin(1to9) = Cc1c2oc3c(C)ccc(C(=O)[*:2])c3nc-2c(C(=O)[*:1])c(N)c1=O; NMeV = CN[C@H](C(=O)O)C(C)C; Sar = CNCC(=O)O", "data": [{"smiles": "Cc1c2oc3c(C)ccc(C(=O)N[C@@H]4C(=O)N[C@H](C(C)C)C(=O)N5CCC[C@H]5C(=O)N(C)CC(=O)N(C)[C@@H](C(C)C)C(=O)O[C@@H]4C)c3nc-2c(C(=O)N[C@@H]2C(=O)N[C@H](C(C)C)C(=O)N3CCC[C@H]3C(=O)N(C)CC(=O)N(C)[C@@H](C(C)C)C(=O)O[C@@H]2C)c(N)c1=O", "note": "[DACTINOMYCIN] (I: T[dV]P[Sar][NMeV] / II: T[dV]P[Sar][NMeV]; ester I:1-I:C, II:1-II:C; linker I:N-II:N via Actinocin(1to9))", "values": [{"measurement": "IC50", "setting": "G-361", "value": 6, "unit": "nM"}]}, {"smiles": "N[C@@H](CCCCNC(=O)c1ccc2nc3c4ncccc4c(=O)cc-3oc2c1)C(=O)O", "values": [{"measurement": "IC50", "setting": "HeLa", "value": 100, "unit": "nM"}, {"measurement": "IC50", "setting": "MT4", "value": 200, "unit": "nM"}, {"measurement": "Activity", "setting": "Calf thymus DNA [1]", "value": 17, "unit": "%"}, {"measurement": "Activity", "setting": "Calf thymus DNA [2]", "value": 461}, {"measurement": "IC50", "setting": "HT-29", "value": 100, "unit": "nM"}, {"measurement": "IC50", "setting": "G-361", "value": 90, "unit": "nM"}, {"measurement": "IC50", "setting": "SK-MEL-28", "value": 80, "unit": "nM"}, {"measurement": "IC50", "setting": "CCRF-CEM", "value": 150, "unit": "nM"}, {"measurement": "Activity", "setting": "Calf thymus DNA [3]", "value": 459}, {"measurement": "IC50", "setting": "MCF7", "value": 120, "unit": "nM"}, {"measurement": "IC50", "setting": "ACHN", "value": 70, "unit": "nM"}, {"measurement": "IC50", "setting": "CCRF-SB", "value": 160, "unit": "nM"}, {"measurement": "Activity", "setting": "Calf thymus DNA [4]", "value": 320, "unit": "nm"}]}, {"smiles": "NCCCC[C@H](NC(=O)c1ccc2oc3cc(=O)c4ncccc4c-3nc2c1)C(=O)O", "values": [{"measurement": "IC50", "setting": "HeLa", "value": 80, "unit": "nM"}, {"measurement": "IC50", "setting": "MT4", "value": 90, "unit": "nM"}, {"measurement": "Activity", "setting": "Calf thymus DNA [1]", "value": 30, "unit": "%"}, {"measurement": "Activity", "setting": "Calf thymus DNA [2]", "value": 440}, {"measurement": "IC50", "setting": "HT-29", "value": 80, "unit": "nM"}, {"measurement": "IC50", "setting": "G-361", "value": 60, "unit": "nM"}, {"measurement": "IC50", "setting": "SK-MEL-28", "value": 120, "unit": "nM"}, {"measurement": "IC50", "setting": "CCRF-CEM", "value": 100, "unit": "nM"}, {"measurement": "Activity", "setting": "DNA", "value": "Active"}, {"measurement": "Activity", "setting": "Calf thymus DNA [3]", "value": 437}, {"measurement": "IC50", "setting": "MCF7", "value": 100, "unit": "nM"}, {"measurement": "IC50", "setting": "ACHN", "value": 100, "unit": "nM"}, {"measurement": "IC50", "setting": "CCRF-SB", "value": 120, "unit": "nM"}, {"measurement": "Activity", "setting": "Calf thymus DNA [4]", "value": 343, "unit": "nm"}]}, {"smiles": "NCCCC[C@H](NC(=O)c1ccc2nc3c4ncccc4c(=O)cc-3oc2c1)C(=O)O", "values": [{"measurement": "IC50", "setting": "HeLa", "value": 50, "unit": "nM"}, {"measurement": "IC50", "setting": "MT4", "value": 200, "unit": "nM"}, {"measurement": "Activity", "setting": "Calf thymus DNA [1]", "value": 26, "unit": "%"}, {"measurement": "Activity", "setting": "Calf thymus DNA [2]", "value": 455}, {"measurement": "IC50", "setting": "HT-29", "value": 100, "unit": "nM"}, {"measurement": "IC50", "setting": "G-361", "value": 50, "unit": "nM"}, {"measurement": "IC50", "setting": "SK-MEL-28", "value": 60, "unit": "nM"}, {"measurement": "IC50", "setting": "CCRF-CEM", "value": 17, "unit": "nM"}, {"measurement": "Activity", "setting": "Calf thymus DNA [3]", "value": 451}, {"measurement": "IC50", "setting": "MCF7", "value": 50, "unit": "nM"}, {"measurement": "IC50", "setting": "ACHN", "value": 60, "unit": "nM"}, {"measurement": "IC50", "setting": "CCRF-SB", "value": 80, "unit": "nM"}, {"measurement": "Activity", "setting": "Calf thymus DNA [4]", "value": 297, "unit": "nm"}]}, {"smiles": "O=c1cc2oc3ccccc3nc-2c2cccnc12", "values": [{"measurement": "IC50", "setting": "MCF7", "value": 230, "unit": "nM"}]}, {"smiles": "N[C@@H](CCCCNC(=O)c1ccc2oc3cc(=O)c4ncccc4c-3nc2c1)C(=O)O", "values": [{"measurement": "IC50", "setting": "HeLa", "value": 50, "unit": "nM"}, {"measurement": "IC50", "setting": "MT4", "value": 90, "unit": "nM"}, {"measurement": "Activity", "setting": "Calf thymus DNA [1]", "value": 39, "unit": "%"}, {"measurement": "Activity", "setting": "Calf thymus DNA [2]", "value": 440}, {"measurement": "IC50", "setting": "HT-29", "value": 20, "unit": "nM"}, {"measurement": "IC50", "setting": "G-361", "value": 20, "unit": "nM"}, {"measurement": "IC50", "setting": "SK-MEL-28", "value": 40, "unit": "nM"}, {"measurement": "IC50", "setting": "CCRF-CEM", "value": 40, "unit": "nM"}, {"measurement": "Activity", "setting": "DNA", "value": "Active"}, {"measurement": "Activity", "setting": "Calf thymus DNA [3]", "value": 436}, {"measurement": "IC50", "setting": "MCF7", "value": 60, "unit": "nM"}, {"measurement": "IC50", "setting": "ACHN", "value": 50, "unit": "nM"}, {"measurement": "IC50", "setting": "CCRF-SB", "value": 80, "unit": "nM"}, {"measurement": "Activity", "setting": "Calf thymus DNA [4]", "value": 310, "unit": "nm"}]}]}
